# FN deposition inh – fibronectin deposition inhibition | AH1F fibroblasts, Alexa488-fibronectin deposition fluorescence, overnight | 0.086% of 350,000 active | AID 743247 | inhibition, % at 12.6 µM;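 active = mean inhibition across replicates of 30% or more, regardless of how many single replicates reach that level; inconclusive = mean under 30% yet at least half of replicates reach 30%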;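 also: positive control wells lacked labelled fibronectin entirely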
#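 Material – AH1F fibroblast monolayer, labelled fibronectin deposition · Reagent – labelled fibronectin 24 nM · Timing – 1 h adhesion, overnight exposure · Measured by – fluorescence at 485 nm excitation, 525 nm emission · Read-out – inhibition of fibronectin deposition signal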
# F508del corr – CFTR F508del correction in bronchial cells; CFBE cells, YFP halide quenching; stimulated with forskolin plus potentiator P3; % fluorescence drop versus neutral controls; activity (quench increase), % at 7.58 µM; 0.36% of 350,000 active; AID 720511;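 active = mean added fluorescence quench of at least 8% versus neutral control, with both replicates also reaching 8%; inconclusive = only one of the mean or replicate conditions met; inactive = mean below 8% and not both replicates reaching 8%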;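 also: cells transiently co-express mutant CFTR-F508del with the halide-sensitive YFP; corrector assay measuring rescue of mutant channel to the surface after 24 h compound exposure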
# PAX8 reporter – lowers PAX8-driven luciferase in RMG-I cells; RMG-I TPO-luciferase reporter, SteadyGlo, 24 h; inhibition, % at 12.6 µM; 1.2% of 360,000 active;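 active = mean replicate inhibition at least 60% with every replicate also reaching 60%; inconclusive = only one of the two criteria is met; inactive = mean below 60% and not all replicates reaching 60%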;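 also: luciferase light reporting Pax8 driven TPO promoter activity; plate controls were median of neutral control wells for no effect and mitoxantrone controls for full effect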
# EWS-Fli inh – EWS/Fli transcriptional activity inhibition. inhibition, % at 12.6 µM. A673 NR0B1-luciferase reporter, viability-normalised. AID 651661. 0.67% of 350,000 active;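 active = mean inhibition of at least 50% after viability correction, with every replicate also passing that limit; inconclusive = mean reaches 50% but only one of two replicates passes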;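 also: firefly luciferase signal divided by Alamar Blue viability fluorescence both relative to DMSO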
# PGC1a acetyl inh – PGC1a acetylation modulation, inhibitor mode; U2OS PGC1a acetylation, AlphaScreen anti-acetyl-lysine; with virally co-expressed GCN5 acetyltransferase; inhibition, % at 15.6 µM; 0.17% of 350,000 active; AID 651687;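 active = every replicate shows inhibition of at least 40%; inconclusive = mean inhibition at least 40% but some replicate below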;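 also: 0% = neutral control wells and 100% = positive control wells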
# HIV Env fusion – inhibitors of HIV Env-mediated cell fusion | HeLa-JRFL Env/CEM21 cell fusion, luciferase | inhibition, % at 12.3 µM | 1.1% of 360,000 active;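 active = mean replicate inhibition score of at least 50 and every replicate individually at or above 50; inconclusive = only one of the two criteria met; inactive = mean below 50 and not all replicates reaching 50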;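 also: 0% = plate neutral controls and 100% = maraviroc near 300 nM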
# Active calls of the source: *; u = inconclusive; x = no result given; ! = not active in a repeat; [ ] = remark or other dose. A selection: hits, their analogues and other compounds. The true share with any hit is near 2.3%.
SMILES,FN deposition inh,F508del corr,PAX8 reporter,EWS-Fli inh,PGC1a acetyl inh,HIV Env fusion
CCCN(C)C[C@@H]1OCCCC[C@H](C)Oc2ccc(NC(=O)Nc3ccc(C(F)(F)F)cc3)cc2C(=O)N([C@@H](C)CO)C[C@@H]1C,x,-0.9,49.7,2.7,-1.7,12.6[16.7 µM]
CN(C)CC(C(=O)c1ccccc1)c1ccccc1 (stereo unspecified),x,x,x,x,138.8*,x
Cc1cccc(NS(=O)(=O)c2ccc(-c3cnc(C4CC4)o3)cc2)c1C,-3.5,2.9,74.9*,x,-26.4,-52.5
Cc1ccc(OCCNCc2ccccc2)c(C)c1,1.5,-1.0,8.7,-3.4,5.5,2.3
C[C@@H]1CCCCO[C@H](CN(C)C(=O)Cc2ccccc2)[C@@H](C)CN([C@H](C)CO)C(=O)c2cc(NS(=O)(=O)c3ccc(Cl)cc3)ccc2O1,3.3,0.4,-19.3,-12.3,0.1,u
O=C(NC1CCCCC1)N1C[C@@H]2N[C@H](C1)C2c1ccc(-c2cccc(F)c2)cc1 (stereo partly specified),6.1,-1.1,62.6*!,-7.9,-8.0,x
C[C@H](CO)N1C[C@H](C)[C@H](CN(C)S(=O)(=O)c2ccccc2)Oc2ccc(NC(=O)Nc3ccc4c(c3)OCO4)cc2CC1=O,2.8,1.1,x,9.2,-4.0,75.1*[16.7 µM]
COc1cc(SC)ccc1C(=O)N1CCN(c2ccccc2OC)CC1,1.7,14.5*,16.7,u,-45.5,-125.3
Cc1cnc(N2C(=O)c3ccc([N+](=O)[O-])cc3C2=O)s1,x,-1.0,-8.7,-0.7,11.9,-5.5
O=C(O)c1cccc(COc2ccc(CO)cc2Cl)c1,x,-2.1,x,89.0*,9.1,x
Cc1ccc(NC(=S)N=Nc2c(O)[nH]c3ccccc23)cc1,13.0,3.2,10.9,29.0,x,15.3
O=C(Nc1cccc(F)c1)N1CCCCN2[C@@H](CO)[C@@H](c3ccc(-c4ccncc4)cc3)[C@@H]2C1,x,-6.9,110.0*,4.0,-7.9,x
C[C@H]1CCCCO[C@@H](CN(C)C(=O)Cc2ccccc2)[C@@H](C)CN([C@@H](C)CO)C(=O)c2cc(NC(=O)c3ccncc3)ccc2O1,x,0.7,-59.3,-6.5,-2.2,x
COc1ccc(S(=O)(=O)N(C)C[C@@H]2Oc3ccc(NS(=O)(=O)c4ccc(F)cc4)cc3CC(=O)N([C@H](C)CO)C[C@H]2C)cc1,x,-4.9,x,0.5,8.6,-4.6[16.7 µM]
CCCCCCCCCCn1c2c(c(=N)c3c1CCC3)CCC2,3.1,x,x,x,x,69.2*
CC[C@@]12C(=O)N(c3cccc(Br)c3)C(=O)N1[C@H](c1cccc(C)c1)[C@@H]1C(=O)N(Cc3ccccc3)C(=O)[C@@H]12,7.2,-1.7,-12.4,6.5,-11.8,64.7*
CN(C)c1ccnc2sc(C(=O)c3ccc(Br)cc3)c(N)c12,x,-2.6,-27.7,-33.4,x,-2.9
O=C(C=Cc1ccccc1)CC(c1ccccc1)N1CCOCC1 (stereo unspecified),7.3,-0.9,25.4,58.9*,11.6,-75.2
C[C@@H]1CN([C@@H](C)CO)C(=O)Cc2cc(NC(=O)Nc3ccc(C(F)(F)F)cc3)ccc2O[C@H]1CN(C)Cc1ccc2c(c1)OCO2,-10.8,-0.4,79.7*,14.3,-7.4,29.2[16.7 µM]
CC(C)C#Cc1ccc2c(c1)O[C@@H](CN(C)C(=O)C1CCCCC1)[C@H](C)CN([C@H](C)CO)S2(=O)=O,x,-1.2,x,24.0,-0.9,57.8*[16.7 µM]
Cc1ccc(S(=O)(=O)N2CCN(C(=O)COC(=O)/C=C/c3ccc(C(F)(F)F)cc3)CC2)c(C)c1,8.8,-0.6,-0.8,0.4,5.6,7.8
COc1ccc2c3c([nH]c2c1)[C@@H](CO)N(C(=O)C1CCCC1)CC31CN(C)C1,x,0.4,x,7.8,-0.9,x
Cc1ccc(-c2nc3ncccc3o2)cc1NC(=O)c1ccco1,31.8*,x,x,x,-12.2,-37.9
COc1cccc(CC(=O)Nc2nc3c(s2)C(=O)CC(C)(C)C3)c1,3.7,-2.1,98.5*,8.1,-8.2,2.1
CC(C)NC(=O)N(C)C[C@@H]1Oc2ncc(C#CC3CC3)cc2C(=O)N([C@H](C)CO)C[C@@H]1C,9.2,1.7,-14.1,-7.1,1.2,-14.9[16.7 µM]
SMILES,FN deposition inh,F508del corr,PAX8 reporter,EWS-Fli inh,PGC1a acetyl inh,HIV Env fusion
O=C(Nc1ccc2c(c1)[C@H]1C[C@@H](CC(=O)N3CCc4ccccc4C3)O[C@@H](CO)[C@H]1O2)C1CCOCC1,x,3.2,3.0,-2.1,1.4,14.3[16.7 µM]
COc1cccc(-c2ccc3c(c2)[C@@H]2[C@@H](CCN2S(=O)(=O)c2ccc(F)cc2)[C@H](CO)N3C)c1,-13.7,5.0,u,0.3,-26.0,x
CCOc1ccc(NC2c3ccccc3C(=O)N2Cc2ccc3c(c2)OCO3)cc1 (stereo unspecified),9.3,-2.1,-3.0,0.8,-50.9,-12.4
CO[C@H](CN(C)C(=O)c1ccccc1F)[C@@H](C)CN([C@@H](C)CO)S(=O)(=O)c1ccccc1,-10.9,2.7,x,3.4,-7.4,x
C1CCC(C(CC2CCCCN2)C2CCCCC2)CC1 (stereo unspecified),5.8,9.9*!,-3.8,u,-14.9,-6.9
COc1ccc(-c2oc3ccc(-c4cc(OC)c(OC)c(OC)c4)cc3c2C#Cc2ccccn2)cc1,3.0,8.8*,52.2,29.6,10.3,33.7
Cn1c(SCc2nc(-c3ccc(Cl)cc3)no2)nnc1-c1cccs1,-7.6,x,x,x,6.1,83.4*
COc1ccccc1NC(=O)N1CCCCN2[C@@H](CO)[C@@H](c3ccc(-c4cccc(C)c4)cc3)[C@@H]2C1,x,-3.3,103.7*,57.1*,-3.8,x
O=C(c1ccc(F)cc1)N1CCCCN2[C@H](CO)[C@H](c3ccc(C#CC4(O)CCCC4)cc3)[C@@H]2C1,x,-0.5,5.7,-9.1,-1.3,x
COc1ccc(-c2cnc3c(NC(C)=O)cc(-c4cc(F)ccc4OC)cn23)cc1OC,-1.7,1.4,27.4,54.3*,0.1,5.7
CO[C@H]1CN(C)C(=O)c2cc(NC(=O)C3CC3)ccc2OC[C@H](C)N(Cc2ccccc2)C[C@@H]1C,0.8,-2.6,x,2.4,-2.8,x
O=C(C[C@@H]1C=C[C@@H](NC(=O)C2CCOCC2)[C@@H](CO)O1)Nc1nccs1,x,1.5,16.6,8.0,1.5,-19.1[16.7 µM]
C[C@H](CO)N1C[C@H](C)[C@@H](CN(C)C(=O)Nc2cc(F)ccc2F)Oc2cc(/C=C/c3ccccc3)ccc2S1(=O)=O,9.5,1.9,66.4*,22.3,-15.6,34.3[16.7 µM]
O=C(N/N=C/c1ccc([N+](=O)[O-])o1)c1ccc(O)cc1,-4.0,-0.9,18.9,64.6*,-64.4,-0.7
COc1cccc(-c2ncc3ccccc3c2COC(=O)N(C)C)c1,8.2,5.1,1.6,3.7,-0.7,61.3*
CCCNC(=O)[C@H]1[C@H](CO)[C@H]2Cn3c(ccc(-c4ccc(F)cc4)c3=O)[C@@H]1N2CCC,x,-3.3,x,10.1,x,x
C[C@H]1CC=CC[C@H](c2ccccc2)NC(=O)[C@H](C)N(C)C(=O)c2ccccc2O1 (mixture of isomers),-6.0,x,x,x,x,x
